# Hits are enriched below; roughly 1.5% of the tested compounds scored in any of these assays.
# PKA-R2B act – activates the human PKA-R2B holoenzyme complex. actives 0.079% (n = 340,000). AID 504700. PKA-R2B holoenzyme dissociation, Cy5-IP20 fluorescence polarization; R2B truncated from residue 108, S112A mutant; 0% DMSO only, 100% 113 µM cGMP. activation, % at 11.4 µM;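 active means activation above a cutoff set at the mean over all compounds plus 3 SD, cut at about 18% in these data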;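 further: higher means more holoenzyme dissociation and a rise in polarization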
# Target sequence (P31323 whole entry, looked up, other chains not shown, the tested form may be a part): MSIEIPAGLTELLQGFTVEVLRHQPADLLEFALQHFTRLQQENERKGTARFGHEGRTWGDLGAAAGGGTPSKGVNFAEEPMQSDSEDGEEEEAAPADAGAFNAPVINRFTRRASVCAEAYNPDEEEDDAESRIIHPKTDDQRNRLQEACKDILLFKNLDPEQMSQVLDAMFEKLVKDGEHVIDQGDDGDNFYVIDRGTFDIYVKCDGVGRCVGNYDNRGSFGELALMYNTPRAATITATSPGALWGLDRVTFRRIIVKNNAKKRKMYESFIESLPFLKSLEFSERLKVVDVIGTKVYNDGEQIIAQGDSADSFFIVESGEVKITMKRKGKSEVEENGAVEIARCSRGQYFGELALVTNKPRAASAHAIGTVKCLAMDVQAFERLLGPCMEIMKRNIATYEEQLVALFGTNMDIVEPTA
# Tb MetRS inh – blocks T. brucei methionyl-tRNA synthetase activity; purified T. brucei MetRS, ATP depletion, Kinase-Glo luminescence; AID 624268; actives 0.4% (n = 360,000); inhibition, % at 11.9 µM;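 active means inhibition above a per-plate cutoff of the control wells' mean inhibition plus 3 SD, cut at about 5.5% in these data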
#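 Dosing: 11.9 µM compound single dose, 0.9% DMSO; Assay system: purified T. brucei MetRS enzyme; Measured by: Kinase-Glo luciferase luminescence reporting remaining unconsumed ATP; Schedule: 15 min plus 2 h at 25 °C.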
# PKA-R1A activ – activates the PKA-R1A holoenzyme complex | actives 0.083% (n = 340,000) | activation, % at 11.4 µM | PKA-R1A dissociation, Cy5-IP20 fluorescence polarization; scaled: DMSO 0%, 113 µM cGMP 100% | AID 504707;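 active means percent activation above the mean of all tested compounds plus 3 SD, cut at about 19% in these data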;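 further: higher means more PKAc released from R1A so a rise in polarization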
# H9c2 protect – protects H9c2 cardiomyocytes from peroxide injury | H2O2 injury protection, ATPLite, 2 h | protection from H2O2 cell death, % at 20 µM | actives 0.63% (n = 360,000);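 active means compounds giving at least 50% protection of heart cells from peroxide-induced death in the single-dose screen, raw or plate-pattern-corrected value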
# Rin1-Abl PPI inh – inhibitors of human Rin1-Abl protein interaction; TR-FRET Rin1/Abl binding, biochemical; inhibition, % at 7.35 µM; actives 0.4% (n = 360,000); in the data active means inhibition above about 5%, passing the limit was not always enough
# A number is an active result; - = inactive; . = no result shown.
SMILES,PKA-R2B act,Tb MetRS inh,PKA-R1A activ,H9c2 protect,Rin1-Abl PPI inh
COC(=O)C1=CN(c2ccc(F)cc2)C(N)=C(C#N)C1c1cccc(F)c1 (stereo unspecified),.,-,.,.,.
COc1cccc(OC)c1C(=O)Nc1ccc(Br)c(C(=O)c2ccccc2)c1,-,-,-,54,-
CC(=O)NC12CC3CC(C1)CC(C(=O)N1CCN(S(=O)(=O)c4ccccc4C#N)CC1)(C3)C2,-,-,-,-,-
COc1ccccc1CN1C[C@@H]2C[C@@H](c3cccc(C)c3)N3CCC[C@@]23C1=O,.,-,.,-,-
Cc1c(NC(=O)COC(=O)c2ccc(Br)o2)c(=O)n(-c2ccccc2)n1C,-,-,-,-,-
C/C(=N\NC(=O)c1cccc(N/N=C(\C)c2ccncc2)c1)c1ccncc1,-,-,-,68,-
CCCCN1C(=O)C(CC(=O)NC2CC2)CC(C(=O)N2CCOCC2)=C1C (stereo unspecified),-,-,-,-,-
CCn1nc(C(=O)NNC(=O)c2cc(Cl)ccc2OC)c2ccccc2c1=O,-,-,-,66.4,-
O=C(Cc1cnc2ncnn2c1)N1CCc2c([nH]c3ccccc23)C1c1ccccc1F (stereo unspecified),-,-,-,-,-
N#Cc1c(-c2ccco2)cc(-c2cccnc2)nc1N,-,-,-,86.6,-
CCOC(=O)c1c(NC(=O)COC(=O)Cc2n[nH]c(=O)c3ccccc23)sc(C(=O)NC)c1C,-,-,-,106.0,-
O=C(Nc1cc2c3c(c1)CC(=O)N3CCC2)c1ccc(Cl)cc1,-,-,-,-,-
CC(=O)c1ccc(-c2[nH]c3ccccc3c2CCN2C(=O)c3ccccc3C2=O)cc1,-,-,-,65,-
Cc1ccc(S(=O)(=O)c2nnn3c2nc(N2CCOCC2)c2ccccc23)cc1C,-,-,-,-,-
O=C1COc2ccc(-c3n[nH]c(=O)c4ccccc34)cc2N1,-,-,-,58.8,-
COc1ccc(C2CC(c3ccccc3)=NN2C(=O)COC(=O)C2(C)CC2(Cl)Cl)cc1 (stereo unspecified),-,-,-,-,-
COc1cccc(CNCc2ccccc2OC)c1,-,-,-,-,-
COc1ccccc1CN(C)C(=O)c1cc(-c2cc(OC)c(OC)c(OC)c2)nc2ccccc12,-,-,-,50,-
Cc1ccc(NC(=O)c2nc[nH]c2C(=O)NCCCNC(=O)c2[nH]cnc2C(=O)Nc2ccc(C)cc2)cc1,-,-,-,66.4,-
COc1ccc(-c2cnc3c(NC=O)cc(-c4cccc(NS(C)(=O)=O)c4)cn23)cc1OC,.,-,.,105.0,-
CCOC(=O)C1CCN(C(=O)c2ccc3c(=O)n4nc(Nc5ccccc5OC)sc4nc3c2)CC1,-,-,-,70.9,-
CN(C)C(=O)c1ccc(-c2n[nH]c(=O)c3ccccc23)cc1,-,-,-,62.5,-
Cc1cc(NC(=S)N(CCCN2CCN(C)CC2)Cc2ccco2)ccc1Cl,-,-,-,-,-
COc1ccc(F)cc1COc1nc(C)nc2ccccc12,-,-,-,-,-
COc1ccccc1NC(=O)C(C)OC(=O)Cc1n[nH]c(=O)c2ccccc12 (stereo unspecified),-,-,-,66.0,-
SMILES,PKA-R2B act,Tb MetRS inh,PKA-R1A activ,H9c2 protect,Rin1-Abl PPI inh
COc1ccc(OC)c(/C=C/c2ccc3cccc(O)c3n2)c1,-,-,-,61,-
O=C1c2ccccc2C(=O)N1CCc1c(-c2ccccc2)[nH]c2ccccc12,-,-,-,-,-
COCCNc1nnc(SCC(=O)NNC(=O)c2ccc([N+](=O)[O-])cc2)s1,-,-,-,-,-
Cc1c(Cl)cnc(NC(=O)COC(=O)c2ccc([N+](=O)[O-])s2)c1Cl,-,-,-,68,-
COc1ccc(/C=N/NC(=O)c2nnn(-c3nonc3N)c2-c2cccc(OC)c2)cc1,-,-,-,-,-
COc1ccccc1N1CCN(C2CCCN(C(=O)Cn3cccn3)C2)CC1 (stereo unspecified),-,-,-,-,-
CCOC(=O)c1c2c3c(cccc3n(C)c1=O)C(=O)c1ccccc1-2,-,-,-,75.0,-
O=c1[nH]c2ccccc2c(=O)n1Cc1ccco1,-,-,-,-,-
CCCn1c(=O)c(C(=O)NC(C)c2ccccc2)c(O)c2ccccc21 (stereo unspecified),-,-,-,-,-
COC(=O)Cc1n[nH]c(=O)c2ccccc12,-,-,-,59.2,-
CCOc1cc(N2CCOCC2)c(OCC)cc1NC(=O)c1nn(CC)c(=O)c2ccccc12,-,-,-,53.9,-
CC(Oc1ccccc1)C(=O)Nc1cccc(-c2nc3ccccc3[nH]2)c1 (stereo unspecified),-,37.8,-,-,-
CC12C(=O)N(c3nccs3)C(=O)C1(C)C1CCC2O1 (stereo unspecified),.,-,.,-,-
C=CCC[C@H](Cc1ccc(F)cc1)C(=O)OC[C@@H](Cc1c[nH]c2ccccc12)NC(=O)[C@@H](CC=C)CC(=O)NCCO,-,-,-,67.8,-
CN1OC[C@@H]2CN(Cc3ccc(Cl)cc3)[C@H](c3cccc(Br)c3)C[C@@H]21,-,-,-,-,-
Cc1ccc2nsnc2c1S(=O)(=O)N(Cc1cc2cccc(C)c2[nH]c1=O)CC1CCCO1 (stereo unspecified),-,-,-,80.0,-
O=CNc1cc(-c2ccsc2)cn2c(-c3ccccc3)cnc12,.,-,.,-,-
Nc1c(C(=O)NC2CCCC2)c2nc3ccccc3nc2n1N,-,-,-,62.0,-
Cc1ccc2cc(CN(CC3CCCO3)S(=O)(=O)c3c(C)ccc4nsnc34)c(=O)[nH]c2c1 (stereo unspecified),-,-,-,-,-
C=CCn1c(SCC(=O)c2ccc(O)c(O)c2)nnc1-c1cccc(OC)c1,-,-,-,54.3,-
c1cnc(Sc2ccc3nnnn3n2)nc1,-,-,-,-,-
CC1Nc2ncnc(N3CCN(c4ccccc4)CC3)c2N(Cc2ccc(Cl)cc2)C1=O (stereo unspecified),-,-,-,61,-
N#Cc1c(-c2ccco2)cc(C2CC2)nc1N,-,-,-,-,-
Nc1c(C(=O)NC2CCCC2)c2nc3ccccc3nc2n1/N=C/c1ccco1,-,-,-,50.0,-
CCOC(=O)C1CCN(S(=O)(=O)c2ccc3oc(=O)ccc3c2)CC1,-,-,-,-,-
COc1cccc(C=NNC(=O)CCCC(=O)NN=Cc2cccc(OC)c2)c1,-,-,-,-,-
O=S(=O)(c1cccc(F)c1)N1CCN(c2nc(-c3cccnc3)nc3ccccc23)CC1,-,-,-,59,-
CC(C)CN=Cc1c(O)c([N+](=O)[O-])cc2oc3c(c12)CCCC3,-,-,-,95.2,-
Cc1ccc(NC(=O)c2nc[nH]c2C(=O)NCCCCCCNC(=O)c2[nH]cnc2C(=O)Nc2ccc(C)cc2)cc1,-,-,-,81.3,-

# Compound activity from PubChem BioAssay.
